# The list is not random: actives were taken first. Their share in the collection is about 3.4%.
# S100A4 MyoIIA: blocks human S100A4 binding to myosin IIA peptide. P26447. S100A4/TAMRA-MyoIIA peptide fluorescence polarization. inhibition, % at 10.7 µM. 360,000 compounds, 0.14% hits. AID 652163;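 active means mean inhibition of at least 70% across replicates, with every replicate also reaching that level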
#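 incubation = readout 5 min after mixing, signal stable up to 60 min | system = S100A4 monomer protein | buffer or medium = HEPES pH 7.2 with CaCl2, KCl, NaCl, DTT, Triton | benchmarks = neutral control DMSO, positive control TFP | also added = fluorescent myosin IIA peptide, 5 nM | compound dosing = one concentration per compound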
# rRNA inh HTS: inhibitors of bacterial rRNA selective over humanized ribosomes; GFP signal change (wild-type ribosome), % (no concentration beside the values); E. coli WT GFP vs humanized-ribosome RFP mutants, fluorescence, 24 h; stronger effect = lower value; DMSO median 0, no signal -100; 350,000 compounds, 1.6% hits;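 active means significant combined selectivity score with lowered wild-type GFP, culture density cut under 30%, mutant RFP and density less affected; inactive means any of these conditions unmet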
# AF4-AF9 inh: blocks AF4 peptide binding to human AF9. AlphaScreen, biotin-AF4 peptide binding to FLAG-AF9. inhibition, % at 10 µM. 350,000 compounds, 0.47% hits;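 active means every replicate reaching a set inhibition limit, whatever the replicate mean, cut at about 25% in these data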;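 further: 0% = plate neutral control median and 100% = total signal loss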
# E-sel inducer: E-selectin induction on HUVECs; HUVEC E-selectin immunofluorescence imaging; normalized: neutral wells 0, TNF-alpha wells 100; activation, % at 7.58 µM; P16581; 260,000 compounds, 0.37% hits; AID 686992;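 active means mean E-selectin-positive cell signal at least 10% of the positive control, reached in at least 60% of replicates, without over 20% cell loss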
#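 material = human umbilical vein endothelial cells (HUVEC), E-selectin induction | quantity = 3,000 cells/well | medium = EGM-2 growth medium on 0.1% gelatin-coated wells | technique = immunofluorescence imaging | read-out basis = % PE-positive cells | control set = TNF-alpha positive control, DMSO neutral control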
# ERAP1 HTS inh: inhibitors of human ERAP1 aminopeptidase; Q9NZ08; 340,000 compounds, 0.15% hits; inhibition, % at 10.7 µM; recombinant ERAP1, Leu-AMC fluorescence, 60 min;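 active means mean replicate inhibition of at least 30%, or all replicates individually reaching that 30% level; inactive means mean below 30% and not every replicate reaching it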;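 further: 0% = neutral control wells and 100% = L-leucinethiol positive control wells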
# Target sequence (Q9NZ08 whole entry, looked up): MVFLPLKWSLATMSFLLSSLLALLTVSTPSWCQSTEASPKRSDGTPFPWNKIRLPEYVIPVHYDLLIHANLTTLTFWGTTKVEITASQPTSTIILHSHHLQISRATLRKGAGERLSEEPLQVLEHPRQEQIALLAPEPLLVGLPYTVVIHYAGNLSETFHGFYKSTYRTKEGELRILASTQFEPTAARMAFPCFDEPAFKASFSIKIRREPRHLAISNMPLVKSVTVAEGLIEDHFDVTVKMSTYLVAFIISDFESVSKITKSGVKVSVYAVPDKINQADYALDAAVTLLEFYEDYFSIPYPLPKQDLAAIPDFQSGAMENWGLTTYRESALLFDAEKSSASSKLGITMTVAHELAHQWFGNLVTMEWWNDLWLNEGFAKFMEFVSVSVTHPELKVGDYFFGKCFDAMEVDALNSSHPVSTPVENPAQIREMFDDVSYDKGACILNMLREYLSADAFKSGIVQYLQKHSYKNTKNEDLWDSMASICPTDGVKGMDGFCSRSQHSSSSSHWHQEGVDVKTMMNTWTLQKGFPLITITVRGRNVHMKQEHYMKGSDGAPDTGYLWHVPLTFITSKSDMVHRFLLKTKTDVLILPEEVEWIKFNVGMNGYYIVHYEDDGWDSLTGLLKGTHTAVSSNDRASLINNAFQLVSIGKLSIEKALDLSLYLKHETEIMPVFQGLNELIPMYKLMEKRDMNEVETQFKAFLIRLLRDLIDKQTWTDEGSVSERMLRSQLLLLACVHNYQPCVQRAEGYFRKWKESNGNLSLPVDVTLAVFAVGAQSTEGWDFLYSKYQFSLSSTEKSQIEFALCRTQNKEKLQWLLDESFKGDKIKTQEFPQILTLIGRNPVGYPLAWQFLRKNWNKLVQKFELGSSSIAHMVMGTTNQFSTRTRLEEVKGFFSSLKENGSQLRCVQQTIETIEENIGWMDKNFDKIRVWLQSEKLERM
# SIRT5 block: blocks human SIRT5 desuccinylation of peptide; Q9NXA8; Purified SirT5, succinyl-peptide AMC, trypsin-coupled fluorescence; inhibition, % at 15 µM; 330,000 compounds, 1.1% hits; in the data active means inhibition above about 15%
# * hit, by the source's call; ? = inconclusive; . = no result shown.
SMILES,S100A4 MyoIIA,rRNA inh HTS,AF4-AF9 inh,E-sel inducer,ERAP1 HTS inh,SIRT5 block
Cc1cccc(C(=O)O/N=C(\c2ccccc2)c2cccnc2)c1,-0.4,-7.2,-2.5,.,1.9,-2.8
C[C@@H]1CN([C@@H](C)CO)C(=O)c2cc(NC(=O)Cn3cnnn3)ccc2O[C@H]1CN(C)Cc1ccc2c(c1)OCO2,.,4.7,.,0.5,.,.
COc1ccc(N(CC(=O)N2CCC(Cc3ccccc3)CC2)S(C)(=O)=O)cc1,15.6,-21.1*,0.5,.,-5.2,3.2
C[C@@H]1CN([C@H](C)CO)S(=O)(=O)c2ccc(C#Cc3ccccc3)cc2O[C@H]1CN(C)C(=O)C1CC1,10.0,-1.6,-0.7,0.2,4.6,15.6*
CO[C@@H]1CN(C)C(=O)c2ccc(NC(=O)C3CC3)cc2OC[C@H](C)N(C(=O)CN(C)C)C[C@@H]1C,6.0,4.0,-1.1,-0.2,0.5,-1.5
C[C@H](CO)N1C[C@H](C)[C@@H](CN(C)C(=O)Nc2ccc(C(F)(F)F)cc2)Oc2ccc(NC(=O)Cn3cnnn3)cc2CC1=O,-3.7,1.2,-4.6,-7.4,0.7,-1.7
COc1cccc2c(=O)n(CC(=O)Nc3ccccc3)ccc12,-10.0,12.2,48.1*,-0.2,-4.7,-4.2
CN(C)CCN1CCN(C2CN(Cc3cn(Cc4ccccc4C(F)(F)F)nn3)S(=O)(=O)C2)CC1 (centres undefined),-0.5,5.4,0.1,0.0,-2.4,20.6*
CC(C)C#Cc1cnc2c(c1)C(=O)N([C@H](C)CO)C[C@@H](C)[C@@H](CN(C)C(=O)Cc1ccccn1)O2,-5.4,1.2,-12.6,0.0,7.8,-0.8
CN(C)C(=O)c1cccc(-c2ccc3n(c2=O)C[C@H]2[C@H](CO)[C@@H](C(=O)NCC4CC4)N[C@@H]32)c1,-1.0,0.4,-0.5,0.0,1.5,-22.7
CCOc1cc(/C=N/Nc2ccc(C(=O)O)cc2)ccc1OC(=O)c1ccccc1C,-5.4,-3.3,0.4,.,-0.3,26.4*
CN(C)/C=C1\Oc2ccc3ccccc3c2C1=O,-8.6,11.6,-2.4,.,-0.6,111.8*
C[C@@H]1CN([C@H](C)CO)C(=O)c2cc(NC(=O)CCN3CCOCC3)ccc2O[C@@H]1CN(C)Cc1ccc(C(F)(F)F)cc1,-6.9,2.0,0.5,178.1*,-1.4,2.9
C/C=C(/C)C(=O)O[C@@H]1[C@H](OC(=O)C=C(C)C)c2c(ccc3ccc(=O)oc23)OC1(C)C,-2.9,16.0,-10.0,-0.5,0.9,-7.8
C[C@@H]1CN([C@@H](C)CO)S(=O)(=O)c2ccc(C#Cc3ccccn3)cc2O[C@@H]1CN(C)C(=O)C1CC1,7.8,-2.4,-10.0,-0.1,-0.4,-2.0
O=C(C[C@H]1C[C@H]2c3cc(NC(=O)NC4CCCC4)ccc3O[C@H]2[C@@H](CO)O1)NCC(F)(F)F,2.7,2.8,-2.4,0.0,1.1,-4.6
CCC(=O)N1CC2(C1)CN(Cc1cccc(OC)c1)[C@H](CO)c1[nH]c3cc(OC)ccc3c12,0.4,0.1,-0.1,-0.3,0.3,1.3
CCCNC(=O)C[C@@H]1CC[C@H]2[C@H](COc3ccc(NC(=O)NC(C)C)cc3C(=O)N2C)O1,2.5,1.3,.,0.2,.,-5.5
COc1ccc(NC(=O)CN(c2ccc(Cl)cc2)S(C)(=O)=O)cc1OC,3.4,-0.6,-2.0,.,-0.6,24.7*
NS(=O)(=O)c1ccc(CCNC(=O)c2ccncc2)cc1,-0.5,4.8,3.1,.,1.9,-5.6
C[C@H](CO)N1C[C@H](C)[C@@H](CN(C)Cc2ccncc2)Oc2ccc(NS(C)(=O)=O)cc2C1=O,-1.8,6.1,-1.2,-11.1,0.1,-4.3
C[C@@H]1CN([C@H](C)CO)C(=O)Cc2cc(NS(=O)(=O)c3ccc(Cl)cc3)ccc2O[C@H]1CN(C)Cc1ccc(Oc2ccccc2)cc1,-24.2,2.1,1.2,-0.2,-1.2,20.0*
C[C@H]1CN([C@@H](C)CO)C(=O)Cc2cc(NC(=O)Nc3cccc4ccccc34)ccc2O[C@H]1CN(C)Cc1ccc(C(F)(F)F)cc1,3.6,0.3,-1.2,.,1.0,-2.1
C[C@H]1CN([C@@H](C)CO)C(=O)c2cc(Br)cnc2O[C@@H]1CN(C)C(=O)CN(C)C,6.4,2.8,1.2,0.7,17.3,0.5
O=C1Nc2ccccc2/C1=C/c1ccccc1F,-4.2,-29.2*,-4.9,-0.3,0.4,-1.6
SMILES,S100A4 MyoIIA,rRNA inh HTS,AF4-AF9 inh,E-sel inducer,ERAP1 HTS inh,SIRT5 block
C[C@@H]1CN([C@H](C)CO)C(=O)c2cccc(NC(=O)C3CCOCC3)c2O[C@H]1CN(C)Cc1ccc(-c2ccccc2)cc1,4.8,-5.2,4.4,1.2,0.6,5.8
COc1ccccc1C(=O)N1C[C@H]2[C@@H](c3ccccc31)[C@@H](CO)N2C(=O)C1CCCC1,-74.8,2.8,-0.5,0.1,1.3,0.1
CC(C)(O)c1cn([C@@H]2C[C@@H]3O[C@@H](CO)CC[C@@H]3O[C@@H]2CCc2ccc(-c3cccnc3)cc2)nn1,11.5,.,-2.6,.,-0.1,-3.6
CCn1c(SCc2ccccc2)nc2ccccc2c1=O,4.4,-32.2*,-1.6,.,0.8,-3.0
CC(=O)Nc1cccc(-c2cn3ccccc3n2)c1,-3.3,3.0,-0.6,-0.2,-0.5,-6.7
Cn1ncc2c(O/N=C(\N)c3ccc(C(F)(F)F)cc3)ncnc21,1.1,-17.0*,2.0,2.5,-3.8,-6.3
O=C(N/N=C/c1ccc(F)cc1)c1cc(-c2ccc3c(c2)OCO3)n[nH]1,-1.9,.,0.9,.,-2.1,-4.6
CN1C[C@H]2[C@@H](c3ccccc31)[C@H](CO)N2C(=O)Nc1ccccc1,.,-6.3,.,-0.4,.,.
COC(=O)[C@@]1(Cc2ccc(F)cc2)[C@H]2c3cc(C(=O)N4CCCC4)n(Cc4cc(F)cc5c4OCOC5)c3C[C@H]2CN1C(=O)c1ccccc1,-7.4,3.8,2.3,-7.2,.,22.3*
C[C@@H]1CN([C@H](C)CO)C(=O)Cc2cc(NC(=O)Nc3cccc4ccccc34)ccc2O[C@H]1CN(C)Cc1ccc(C(=O)O)cc1,4.7,-1.9,-2.5,0.0,-14.7,1.9
C[C@H]1CCCCO[C@H](CN(C)Cc2ccc3c(c2)OCO3)[C@@H](C)CN([C@@H](C)CO)C(=O)c2cc(NC(=O)Nc3ccc4c(c3)OCO4)ccc2O1,-3.5,-12.4,28.7*,.,1.0,0.6
COc1ccccc1OCCSc1nc2ccccc2n1CC(O)CO (centres undefined),-1.5,3.0,-0.1,.,1.6,18.5*
COc1ccc(-c2ccc3c(c2)[C@H]2[C@H](CCN2C(=O)c2cccc(F)c2)[C@@H](CO)N3)cc1,-5.6,-6.3,19.4,1.2,-2.1,1.3
COc1ccc(C#Cc2cnc3c(c2)C(=O)N([C@H](C)CO)C[C@H](C)[C@H](CN(C)S(=O)(=O)c2ccc(C#N)cc2)O3)cc1OC,-2.5,-3.4,1.6,?,-1.0,4.7
CC(C)c1ccc(N2C(=O)CSC23C(=O)N2CCCc4cccc3c42)cc1 (centres undefined),-2.9,4.8,9.4,.,0.2,17.8*
CC(=O)C1=C(c2ccccc2)OC(N)=C(C#N)C1c1ccccc1F (centres undefined),20.3,-46.6*,1.2,-0.5,-0.3,-6.6
C[C@@H]1CN([C@H](C)CO)S(=O)(=O)c2ccc(C#CC3CCCC3)cc2O[C@@H]1CN(C)C,-2.1,2.1,2.2,-0.9,-5.7,3.3
CC1=CC2=NC(=O)/C(=C/c3cccn3Cc3ccccc3)C(=N)N2O1,-6.4,-34.9*,15.4,0.2,2.0,-2.1
